The text below walks through data of ChEMBL document CHEMBL1132160, “Structure-antiviral activity relationship in the series of pyrimidine and purine N-[2-(2-phosphonomethoxy)ethyl] nucleotide analogues. 1. Derivatives substituted at the carbon atoms of the base” (J Med Chem, 1999).

The subject of test [1] is Human immunodeficiency virus 2. Kind of test: Inhibition of human immunodeficiency virus type 2 (HIV-2) induced cytopathogenicity in CEM cells. The format is functional, organism-based. The conditions noted are these: Human immunodeficiency virus 2, CCRF-CEM. In general terms: Protection from cytopathic effect is a common read-out in antiviral testing.
Test [2] deals with Human alphaherpesvirus 2. Put plainly: Inhibitory activity against herpes simplex virus type 2 (HSV-2) Lyons strain. Type of test: functional, organism-based. The method, boiled down:
(§1)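 Confluent E6SM cell cultures were inoculated with 100 CCID50 of virus and allowed 1 h for adsorption. Residual virus was then removed, and the cells were incubated with test compound at 400, 200, 100, ... μg/mL. Viral cytopathicity was scored once it reached completion in untreated infected controls.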

Test [3] has as its system Human alphaherpesvirus 1. Kind of test: Inhibitory activity against herpes simplex virus type 1 (HSV-1) KOS strain. The format is functional, organism-based. The method, boiled down:
as §1

Test [4] has as its system Cytomegalovirus. Put plainly: Inhibitory activity against cytomegalovirus (CMV) AD 169 strain. The format is functional, organism-based. Particulars: Human betaherpesvirus 5. The method, boiled down: (§2)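 HEL cell cultures, grown to confluence, received 100 CCID50 of virus. After 1 h adsorption, the inoculum was removed and the cultures were incubated with serial concentrations of compound (400, 200, 100, ... μg/mL).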

The subject of test [5] is Human alphaherpesvirus 1. Put plainly: Inhibitory activity against herpes simplex virus type 1 (HSV-1) McIntyre strain. The format is functional, organism-based. The method, boiled down: as §1
A short description of test [6]: Inhibitory activity against herpes simplex virus type 2 (HSV-2) 196 strain. Type of test: functional. The method, boiled down: as §1
Test [7] deals with Human alphaherpesvirus 1. Kind of test: Inhibition of herpes simplex virus type 1 (HSV-1) F strain. Type of test: functional, organism-based. The method, boiled down: as §1
For test [8], the system named is Human alphaherpesvirus 2. Kind of test: Inhibitory activity against herpes simplex virus type 2 (HSV-2) G strain. Type of test: functional, organism-based. The method, boiled down: as §1
The subject of test [9] is Human immunodeficiency virus 1. Kind of test: Inhibition of human immunodeficiency virus type 1 (HIV-1) induced cytopathogenicity in CEM cells. Type of test: functional, organism-based. Particulars: Human immunodeficiency virus 1, CCRF-CEM. The method, boiled down: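 CEM cells (~3 × 10⁵ cells/mL) were infected with 100 CCID50 of HIV-1 (IIIB)/mL and plated with dilutions of compound. After 4 days at 37 °C, giant cell formation was assessed microscopically.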

The test system of test [10] is Cytomegalovirus. Put plainly: Inhibitory activity against cytomegalovirus (CMV) Davis strain. The format is functional, organism-based. Particulars: Human betaherpesvirus 5. The method, boiled down:
as §2

The nature of test [11]: Inhibitory activity against murine sarcoma virus induced transformation of murine C3H/3T3 embryo fibroblasts. Type of test: functional, Mus musculus. The method, boiled down:
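Murine C3H/3T3 embryo fibroblasts were seeded at 5 × 10⁵ cells/mL. After 24 h they were infected with 80 focus-forming units of MSV for 90–120 min at 37 °C. The medium was then replaced with fresh medium containing various compound concentrations, and transformation was examined microscopically after 6 days.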

Another test deals with Vaccinia virus. Put plainly: Inhibitory activity against vaccinia virus (VV). Type of test: functional, organism-based. Particulars: Orthopoxvirus vaccinia. The method, boiled down:
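Confluent E6SM cell cultures were inoculated with 100 CCID50 of virus and left for 1 h adsorption, then residual virus was removed. Cultures were incubated with test compound at serial concentrations (400, 200, 100, ... μg/mL). Virus-induced cytopathicity was scored once it reached completion in untreated infected control cultures.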

The subject of test [12] is Human immunodeficiency virus 1. Put plainly: Inhibitory activity of compound against human immunodeficiency virus type 1 (HIV-1) induced cytopathogenicity in MT-4 cells. The conditions noted are these: Human immunodeficiency virus 1, MT4. The format is functional, organism-based. The method, boiled down: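 Human MT-4 cells (~4 × 10⁵ cells/mL) were infected with 100 CCID50 of HIV-1 (IIIB)/mL and seeded into wells containing compound dilutions. After 5 days at 37 °C, viable cells were counted by trypan blue exclusion in a blood cell counting chamber.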

Converted amounts (≈) assume the structure as drawn.

Usually EC50 stands for the concentration that produces a half-maximal response. Take `Nc1nc(O)c2nc(Br)n(CCOCP(=O)(O)O)c2n1`: the EC50 in [1] was more than 100 µg/mL; with Human alphaherpesvirus 2 [2], more than 400 µg/mL; in the test on Human alphaherpesvirus 1 [3], 240 µg/mL (≈ 652 µM); in the test on Cytomegalovirus [4], 43 µg/mL (≈ 117 µM); with Human alphaherpesvirus 1 [5], 240 µg/mL (≈ 652 µM); in test [6], 240 µg/mL (≈ 652 µM). Moreover, the EC50 with Human alphaherpesvirus 1 [7] was 240 µg/mL (≈ 652 µM); with Human alphaherpesvirus 2 [8], 240 µg/mL (≈ 652 µM); in test [9] it was more than 100 µg/mL; with Cytomegalovirus [10] it was more than 50 µg/mL; in [11] it was more than 0.16 µg/mL.

On to `CC(C)CCCCCOP(=O)(COCCn1cnc2c(N)nc(N)nc21)OCCCCCC(C)C`, for which the EC50 in test [1] is more than 4 µg/mL; with Human alphaherpesvirus 1 [3] it was more than 16 µg/mL; with Cytomegalovirus [4] it was 0.86 µg/mL (≈ 1.68 µM); in the test with Human alphaherpesvirus 2 [8], more than 16 µg/mL; in [9], more than 4 µg/mL; in the test with Vaccinia virus, more than 16 µg/mL. The concentration for a half-maximal effect (EC50) with Cytomegalovirus [10] is 0.8 µg/mL (≈ 1.56 µM); in test [11], more than 8 µg/mL.

Consider `Nc1nc(Cl)c2ncn(CCOCP(=O)(O)O)c2n1`, for which the EC50 in test [1] was more than 0.16 µg/mL; in the test on Human alphaherpesvirus 2 [2], 0.38 µg/mL (≈ 1.24 µM); in the test with Human alphaherpesvirus 1 [3] it was 0.23 µg/mL (≈ 0.748 µM); with Cytomegalovirus [4] it was 0.05 µg/mL (≈ 0.163 µM); in the test with Human alphaherpesvirus 1 [5], 0.22 µg/mL (≈ 0.715 µM); in test [6], 0.38 µg/mL (≈ 1.24 µM). The EC50 in the test with Human alphaherpesvirus 1 [7] is 0.13 µg/mL (≈ 0.423 µM); in the test with Human alphaherpesvirus 2 [8], 0.38 µg/mL (≈ 1.24 µM); in [9] it was more than 0.16 µg/mL; in the test on Cytomegalovirus [10], 0.3 µg/mL (≈ 0.975 µM); in test [11], more than 0.16 µg/mL.

Take `CC(C)CCCCCOP(=O)(COCCn1cnc2nc(N)nc(O)c21)OCCCCCC(C)C`: the EC50 in test [1] was more than 20 µg/mL; in the test on Human alphaherpesvirus 1 [3], more than 16 µg/mL; in the test with Cytomegalovirus [4], 11 µg/mL (≈ 21.4 µM); in the test with Human alphaherpesvirus 2 [8] it was more than 16 µg/mL; in test [9] it was more than 20 µg/mL; with Vaccinia virus, more than 16 µg/mL. For the same molecule, the EC50 was 11 µg/mL (≈ 21.4 µM) with Cytomegalovirus [10] and more than 8 µg/mL in test [11].

As to `CC(C)OP(=O)(COCCn1c(Br)nc2c(O)nc(N)nc21)OC(C)C`, the EC50 in [1] was more than 100 µg/mL; with Human alphaherpesvirus 2 [2] it was 240 µg/mL (≈ 531 µM); in the test with Human alphaherpesvirus 1 [3] it was more than 400 µg/mL; with Cytomegalovirus [4] it was more than 50 µg/mL; with Human alphaherpesvirus 1 [5], 240 µg/mL (≈ 531 µM); in test [6], 240 µg/mL (≈ 531 µM). Further, the EC50 is 240 µg/mL (≈ 531 µM) with Human alphaherpesvirus 1 [7]; more than 400 µg/mL with Human alphaherpesvirus 2 [8]; more than 100 µg/mL in test [9]; more than 50 µg/mL in the test on Cytomegalovirus [10]; more than 40 µg/mL in test [11].

For the molecule `CC(C)OP(=O)(COCCn1cnc2c(N)ncnc21)OC(C)C`, the EC50 with Human alphaherpesvirus 1 [3] was more than 400 µg/mL; with Cytomegalovirus [4] it was 8 µg/mL (≈ 22.4 µM); in the test on Human alphaherpesvirus 2 [8], more than 400 µg/mL; in test [12] it was 171 µg/mL (≈ 479 µM); with Vaccinia virus it was more than 400 µg/mL; in the test on Cytomegalovirus [10] it was 30 µg/mL (≈ 84 µM). For the same molecule, in test [11], the EC50 was more than 40 µg/mL.

As to `CC(C)OP(=O)(O)COCCn1cnc2c(N)ncnc21`, the EC50 in test [1] is more than 100 µg/mL; in the test on Human alphaherpesvirus 1 [3], 200 µg/mL (≈ 634 µM); with Cytomegalovirus [4], more than 50 µg/mL; in the test with Human alphaherpesvirus 2 [8], 300 µg/mL (≈ 952 µM); in [9], more than 100 µg/mL; in the test on Vaccinia virus, more than 400 µg/mL. Also, the values for the EC50 (in the test with Cytomegalovirus [10]; in test [11]) were more than 50 µg/mL and more than 40 µg/mL, respectively.

`CC(C)OP(=O)(O)COCCn1cnc2c(N)nc(N)nc21`: the EC50 in test [1] is more than 100 µg/mL; in the test with Human alphaherpesvirus 1 [3], 150 µg/mL (≈ 454 µM); in the test on Cytomegalovirus [4], more than 50 µg/mL; in the test on Human alphaherpesvirus 2 [8], more than 400 µg/mL; in test [9], more than 100 µg/mL; in the test with Vaccinia virus, more than 400 µg/mL. Moreover, the EC50 in the test with Cytomegalovirus [10] was more than 50 µg/mL; in test [11], more than 200 µg/mL.

`Nc1cc2ncn(CCOCP(=O)(O)O)c2c(O)n1`: the EC50 in the test on Human alphaherpesvirus 2 [2] is more than 200 µg/mL; in the test on Human alphaherpesvirus 1 [3] it was more than 200 µg/mL; with Cytomegalovirus [4], more than 100 µg/mL; in the test with Human alphaherpesvirus 1 [5] it was more than 200 µg/mL; in test [6] it was more than 200 µg/mL; in the test on Human alphaherpesvirus 1 [7], more than 200 µg/mL. Besides, the EC50 with Human alphaherpesvirus 2 [8] was more than 200 µg/mL; in the test on Cytomegalovirus [10], more than 100 µg/mL.

Turning to `CC(C)CCCCCOP(=O)(COCCn1cnc2c(N)ncnc21)OCCCCCC(C)C`, the 50% effective concentration (EC50) in test [1] is more than 4 µg/mL; with Human alphaherpesvirus 1 [3], more than 3.2 µg/mL; in the test with Cytomegalovirus [4], 1 µg/mL (≈ 2.01 µM); in the test with Human alphaherpesvirus 2 [8], 3.2 µg/mL (≈ 6.43 µM); in [9] it was more than 4 µg/mL; in the test on Vaccinia virus it was more than 3.2 µg/mL. The same molecule came in with an EC50 in the test on Cytomegalovirus [10] of 3 µg/mL (≈ 6.03 µM).

In the case of `CC(C)CCCCCOP(=O)(COCCn1cnc2c(O)nc(N)nc21)OCCCCCC(C)C`, the concentration giving a half-maximal response (EC50) in [1] was more than 4 µg/mL; in the test with Human alphaherpesvirus 1 [3], more than 80 µg/mL; with Cytomegalovirus [4], 1.2 µg/mL (≈ 2.34 µM); with Human alphaherpesvirus 2 [8], more than 80 µg/mL; in test [9], more than 4 µg/mL; in the test with Vaccinia virus, more than 80 µg/mL. Also, the EC50 in the test on Cytomegalovirus [10] is 1.1 µg/mL (≈ 2.14 µM); in test [11] it was more than 40 µg/mL.
